Measured values from ChEMBL document CHEMBL3414559, “Novel C-4 heteroaryl 13-cis-retinamide Mnk/AR degrading agents inhibit cell proliferation and migration and induce apoptosis in human breast and prostate cancer cells and suppress growth of MDA-MB-231 human breast and CWR22Rv1 human prostate tumor xenografts in mice” (J Med Chem, 2015).

Tests used:
Type in all cases: functional
MCF7 = assay: Growth inhibition of human MCF7 cells at 10 uM by MTT assay; conditions: read-out: GI
MDA-MB-231 [1] = assay: Growth inhibition of human MDA-MB-231 cells at 10 uM by MTT assay; conditions: read-out: GI
MDA-MB-468 = assay: Growth inhibition of human MDA-MB-468 cells at 10 uM by MTT assay; conditions: read-out: GI
[2] = Growth inhibition of human SKBR3 cells at 10 uM by MTT assay; conditions: SK-BR-3, read-out: GI
MDA-MB-231 [3] = assay: Antitumor activity against human MDA-MB-231 cells xenografted in SCID mouse assessed as inhibition of tumor growth at 20 mg/kg, ip dosed once daily for 5 days per week for 28 days; conditions: MDA-MB-231, ip, in the assay text read “athymic nude mouse” for “SCID mouse”, route intraperitoneal, read-out: TGI
Method in brief: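 Athymic nude female mice with subcutaneous MDA-MB-231 tumors (10 × 10⁶ cells; ~100 mm³ at randomization, n = 6/group) dosed ip once daily, 5 days/week for 28 days, in 40% β-cyclodextrin/ddH₂O; vehicle controls. %T/C computed as median tumor volume treated vs control at day 28 × 100. Body weight monitored.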

| Compound | inhibition of growth at 10 µM (MCF7) [%] | inhibition of growth at 10 µM (MDA-MB-231 [1]) [%] | inhibition of growth at 10 µM (MDA-MB-468) [%] | inhibition of growth at 10 µM [2] [%] | inhibition in vivo at 20 mg/kg (MDA-MB-231 [3]) [%] |
| --- | --- | --- | --- | --- | --- |
| COc1cccc(C2=CCC(C)(C)C(/C=C/C(C)=C/C=C/C(C)=C\C(=O)NCCc3ccc(O)cc3)=C2C)c1 | ≥ 40 | ≥ 40 | ≥ 40 | ≥ 40 | – |
| CC1=C(/C=C/C(C)=C/C=C/C(C)=C\C(=O)NCc2ccc(O)cc2)C(C)(C)CC=C1c1cccnc1 | ≥ 40 | ≥ 40 | ≥ 40 | ≥ 40 | – |
| CC1=C(/C=C/C(C)=C/C=C/C(C)=C/C(=O)Nc2ccc(F)cc2)C(C)(C)CCC1n1ccnc1 (stereo not drawn) | – | – | – | – | 97 |
| COc1cccc(C2=CCC(C)(C)C(/C=C/C(C)=C/C=C/C(C)=C\C(=O)NCc3ccc(O)cc3)=C2C)c1 | ≥ 40 | ≥ 40 | ≥ 40 | ≥ 40 | – |
